Source: ChEMBL document CHEMBL2177027, “Exploring the directionality of 5-substitutions in a new series of 5-alkylaminopyrazolo[4,3-e]1,2,4-triazolo[1,5-c]pyrimidine as a strategy to design novel human a(3) adenosine receptor antagonists” (J Med Chem, 2012)

What was measured:
[1] = biological target: T1, Adenosine receptor A1 (Homo sapiens, UniProt P30542); assay: Displacement of [3H]CCPA from human adenosine A1 receptor expressed in CHO cell membrane; assay type: cell membranes
T1 sequence (P30542 whole entry): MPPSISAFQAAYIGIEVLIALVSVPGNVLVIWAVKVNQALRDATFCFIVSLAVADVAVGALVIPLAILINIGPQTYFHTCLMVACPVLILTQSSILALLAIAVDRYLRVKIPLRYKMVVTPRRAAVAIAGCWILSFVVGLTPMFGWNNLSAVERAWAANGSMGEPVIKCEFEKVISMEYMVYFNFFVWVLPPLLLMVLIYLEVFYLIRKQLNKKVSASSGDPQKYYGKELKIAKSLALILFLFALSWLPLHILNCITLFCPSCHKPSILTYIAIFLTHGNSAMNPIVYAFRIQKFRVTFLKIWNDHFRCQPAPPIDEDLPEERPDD
Summary of the method: (§1)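 CHO cells stably transfected with the human receptor subtype. Membranes were prepared by a 1000g spin to clear fragments and nuclei, then pelleted from the supernatant at 100 000g. Pellet was resuspended in the respective binding buffer, frozen in liquid nitrogen and stored until radioligand competition binding.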

[2] = biological target: Adenosine receptors; A1 & A3 (Homo sapiens) (UniProt P30542+P0DMS8); assay: Selectivity ratio of Ki for human adenosine A1 receptor expressed in CHO cell membrane to Ki for human adenosine A3 receptor expressed in CHO cell membrane; assay type: cell-based
[3] = biological target: T2, Adenosine receptor A3 (Homo sapiens, UniProt P0DMS8); assay: Displacement of [3H]NECA from human adenosine A3 receptor expressed in CHO cell membrane; assay type: cell membranes; summary of the method: as §1
T2 sequence (P0DMS8 whole entry): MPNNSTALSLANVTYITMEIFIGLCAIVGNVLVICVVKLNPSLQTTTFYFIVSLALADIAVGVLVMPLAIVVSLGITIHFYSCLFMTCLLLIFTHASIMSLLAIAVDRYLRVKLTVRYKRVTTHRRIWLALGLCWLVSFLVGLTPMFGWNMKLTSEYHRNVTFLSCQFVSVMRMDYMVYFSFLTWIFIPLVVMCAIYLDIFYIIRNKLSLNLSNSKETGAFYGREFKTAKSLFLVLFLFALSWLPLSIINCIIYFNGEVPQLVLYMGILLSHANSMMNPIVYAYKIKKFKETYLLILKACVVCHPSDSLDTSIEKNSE

[4] = Selectivity ratio of Ki for human adenosine A2A receptor expressed in CHO cell membrane to Ki for human adenosine A3 receptor expressed in CHO cell membrane; assay type: cell-based
[5] = biological target: Adenosine receptor A2a (Homo sapiens, UniProt P29274); assay: Displacement of [3H]NECA from human adenosine A2A receptor expressed in CHO cell membrane; assay type: cell membranes; summary of the method: as §1
Chain of Adenosine receptor A2a (P29274 whole entry): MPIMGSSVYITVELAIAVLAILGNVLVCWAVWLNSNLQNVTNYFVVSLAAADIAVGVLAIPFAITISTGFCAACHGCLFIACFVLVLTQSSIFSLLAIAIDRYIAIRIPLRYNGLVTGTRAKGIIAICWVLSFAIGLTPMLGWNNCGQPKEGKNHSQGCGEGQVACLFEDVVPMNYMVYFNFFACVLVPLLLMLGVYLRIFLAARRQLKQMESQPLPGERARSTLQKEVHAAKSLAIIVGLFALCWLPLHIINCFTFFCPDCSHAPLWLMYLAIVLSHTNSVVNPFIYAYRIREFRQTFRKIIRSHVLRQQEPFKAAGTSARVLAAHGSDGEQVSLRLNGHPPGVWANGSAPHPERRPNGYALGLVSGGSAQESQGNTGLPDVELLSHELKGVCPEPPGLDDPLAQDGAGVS

[6] = Selectivity ratio of Ki for human adenosine A1 receptor expressed in CHO cell membrane to Ki for human adenosine A2A receptor expressed in CHO cell membrane; assay type: cell-based
[7] = biological target: T3, Adenosine receptor A2b (Homo sapiens, UniProt P29275); assay: Antagonist activity at human adenosine A2B receptor expressed in CHO cells assessed as NECA-induced adenylate cyclase activity; assay type: functional, cell-based
T3 sequence (P29275 whole entry): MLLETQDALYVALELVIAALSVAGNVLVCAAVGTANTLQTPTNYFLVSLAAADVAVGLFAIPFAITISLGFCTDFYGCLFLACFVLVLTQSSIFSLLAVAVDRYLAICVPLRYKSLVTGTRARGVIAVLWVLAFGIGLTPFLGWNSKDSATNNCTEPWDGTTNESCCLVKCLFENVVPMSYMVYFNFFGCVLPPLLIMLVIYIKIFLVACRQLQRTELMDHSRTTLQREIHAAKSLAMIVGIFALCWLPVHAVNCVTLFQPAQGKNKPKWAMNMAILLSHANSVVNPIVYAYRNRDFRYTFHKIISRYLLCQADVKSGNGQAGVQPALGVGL
Summary of the method: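 Membranes from stably transfected CHO cells made with a single high-speed spin of the homogenate. Incubated 20 min with about 150 000 cpm [α-³²P]ATP in mixture lacking EDTA and NaCl. IC50 taken from concentration-dependent inhibition of NECA-stimulated adenylyl cyclase using Hill equation.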

| Structure (SMILES) | Ki [1] [nM] | Ratio Ki [2] | Ki [3] [nM] | Ratio Ki [4] | Ki [5] [nM] | Ratio Ki [6] | Ki [7] [nM] |
| --- | --- | --- | --- | --- | --- | --- | --- |
| Cn1cc2c(nc(NC(c3ccccc3)c3ccccc3)n3nc(-c4ccco4)nc23)n1 | 169 | 204 | 0.83 | 1080 | 900 | 0.19 | > 10000 |
| COc1ccc(CCNc2nc3nn(C)cc3c3nc(-c4ccco4)nn23)cc1OC | 1580 | 42 | 37.6 | 2.46 | 92.5 | 17.1 | 3880 |
| Cn1cc2c(nc(NCCc3c[nH]c4ccccc34)n3nc(-c4ccco4)nc23)n1 | 1250 | 40.4 | 30.9 | 2.49 | 77 | 16.2 | 2870 |
| COCCNc1nc2nn(C)cc2c2nc(-c3ccco3)nn12 | 2400 | 9.76 | 246 | 1.65 | 407 | 5.9 | > 10000 |
| Cn1cc2c(nc(NC3CCCCCC3)n3nc(-c4ccco4)nc23)n1 | 223 | 14.5 | 15.4 | 21.8 | 336 | 0.66 | 6590 |
| Cn1cc2c(nc(NCc3ccc(-c4ccccc4)cc3)n3nc(-c4ccco4)nc23)n1 | 17500 | 93.6 | 187 | 3.17 | 593 | 29.5 | > 10000 |
| CC(C)Nc1nc2nn(C)cc2c2nc(-c3ccco3)nn12 | 333 | 9.76 | 34.1 | 11.4 | 389 | 0.86 | 9720 |
| Cn1cc2c(nc(NC3CCCC3)n3nc(-c4ccco4)nc23)n1 | 80.1 | 10.4 | 7.68 | 16.9 | 130 | 0.62 | 2650 |
| Cn1cc2c(nc(N3CCCCC3)n3nc(-c4ccco4)nc23)n1 | 2150 | 56.4 | 38.1 | 9.24 | 352 | 6.11 | > 10000 |
| C[C@H](Nc1nc2nn(C)cc2c2nc(-c3ccco3)nn12)c1ccccc1 | 338 | 1130 | 0.3 | 184 | 55.2 | 6.12 | 5290 |
| CNc1nc2nn(C)cc2c2nc(-c3ccco3)nn12 | 1930 | 30.4 | 63.4 | 5.8 | 368 | 5.24 | 2110 |
| Cn1cc2c(nc(Cl)n3nc(-c4ccco4)nc23)n1 | 6560 | 17.9 | 367 | 81.5 | 29900 | 0.22 | > 10000 |
| Cn1cc2c(nc(NCc3ccc(C(F)(F)F)cc3)n3nc(-c4ccco4)nc23)n1 | 1230 | 82.5 | 14.9 | 16.4 | 245 | 5.02 | > 3000 |
